{"source": "ChEMBL document CHEMBL4725371", "about": "“A Novel Redox Modulator Induces a GPX4-Mediated Cell Death That Is Dependent on Iron and Reactive Oxygen Species” (J Med Chem, 2020)", "key": {"PANC-1 [1]": {"system": "PANC-1", "experiment": "Synergistic inhibition of colony formation in human PANC-1 cells at 0.125 to 0.5 uM measured after 24 hrs in presence of napabucasin by crystal violet staining based assay", "assay_type": "functional, cell-based", "conditions": "dose microM 0.125-0.5, time 24.0 hrs", "summary_of_the_method": "(§1)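 Colony formation in 96-well plates seeded at 300 (MIA PaCa-2) or 600 (PANC-1) cells/well. Napabucasin, As2O3 or olaparib added 1 h before test compound; drugs on cells 24 h. Plates kept until controls were 80–90% confluent (7–9 days), then stained with 0.05% crystal violet and quantified. Synergy scored by HSA and Bliss models.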"}, "MIA PaCa-2 [2]": {"system": "MIA PaCa-2", "experiment": "Cytotoxicity against human MIA PaCa-2 cells measured after 72 hrs by MTT assay", "assay_type": "functional, cell-based", "conditions": "MIA PaCa-2, 72 h", "summary_of_the_method": "(§2)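 Cells were kept in RPMI 1640 with 10% FBS at 37 °C, 5% CO₂, under 35 passages. Cells were seeded, attached overnight and treated with compound or DMSO for 72 h. MTT was added at 0.3 mg/mL for 3 h, then dissolved in DMSO and read as absorbance at 570 nm. IC50 was fitted from the curve. Values are mean ± sd of three independent experiments.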"}, "BXPC-3": {"system": "BXPC-3", "experiment": "Cytotoxicity against human BXPC-3 cells measured after 72 hrs by MTT assay", "assay_type": "functional, cell-based", "conditions": "BXPC-3, 72 h", "summary_of_the_method": "as §2"}, "MIA PaCa-2 [3]": {"system": "MIA PaCa-2", "experiment": "Induction of reactive oxygen species in human MIA PaCa-2 cells at 10 uM measured after 1 hr by CM-H2DCFDA dye based fluorescence assay", "assay_type": "functional, cell-based", "summary_of_the_method": "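1.8 × 10⁴ cells per well were attached overnight, then loaded with 10 μM CM-H2DCFDA in HBSS for 40 min at 37 °C and washed. Compounds were added in HBSS. Fluorescence was read at Ex 483 / Em 530 nm. TBHP was the positive control. NAC at 3 mM was used where stated.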"}, "[4]": {"target": "Signal transducer and activator of transcription 3 (Homo sapiens) (UniProt P40763)", "sequence (P40763 whole entry)": "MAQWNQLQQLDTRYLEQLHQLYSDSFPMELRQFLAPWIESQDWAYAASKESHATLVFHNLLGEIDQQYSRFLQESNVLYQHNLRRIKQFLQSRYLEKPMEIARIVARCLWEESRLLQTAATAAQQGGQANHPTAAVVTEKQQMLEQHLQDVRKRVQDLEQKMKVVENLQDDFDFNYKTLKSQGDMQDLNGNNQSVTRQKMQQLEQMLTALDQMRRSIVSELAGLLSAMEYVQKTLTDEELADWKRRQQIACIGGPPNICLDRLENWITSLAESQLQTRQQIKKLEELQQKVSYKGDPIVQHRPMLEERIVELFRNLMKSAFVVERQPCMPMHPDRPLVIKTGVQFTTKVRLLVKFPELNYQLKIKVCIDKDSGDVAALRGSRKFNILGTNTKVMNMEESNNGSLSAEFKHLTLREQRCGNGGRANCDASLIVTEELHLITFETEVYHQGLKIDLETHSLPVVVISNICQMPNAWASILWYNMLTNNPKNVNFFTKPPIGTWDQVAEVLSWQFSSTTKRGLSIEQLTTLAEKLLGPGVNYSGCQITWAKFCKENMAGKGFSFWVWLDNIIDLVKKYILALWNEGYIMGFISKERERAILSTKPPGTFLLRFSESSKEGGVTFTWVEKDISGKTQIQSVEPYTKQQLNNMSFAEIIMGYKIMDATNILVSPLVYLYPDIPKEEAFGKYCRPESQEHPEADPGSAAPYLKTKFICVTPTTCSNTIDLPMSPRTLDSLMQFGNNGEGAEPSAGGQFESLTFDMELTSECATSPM", "experiment": "Inhibition of STAT3 phosphorylation in human MIA PaCa-2 cells at 1 to 1.5 uM measured after 4 hrs by Western blot analysis", "assay_type": "cell-based", "conditions": "dose microM 1-1.5, time 4.0 hrs", "summary_of_the_method": "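Cells were treated 4 h at the stated concentrations and lysed in RIPA with protease and phosphatase inhibitors. 25 μg protein was resolved on 10% SDS gels, transferred to PVDF and probed for STAT3, pSTAT3, pH2AX and GAPDH. Detection used fluorescent secondary antibodies, with normalisation to loading control.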"}, "MIA PaCa-2 [5]": {"system": "MIA PaCa-2", "experiment": "Inhibition of colony formation in human MIA PaCa-2 cells at 0.25 to 1 uM measured after 7 to 9 days in presence of caspase-dependent apoptosis inhibitor Z-VAD by crystal violet staining based assay", "assay_type": "functional, cell-based", "conditions": "dose microM 0.25-1, time day 7-9", "summary_of_the_method": "(§3)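 Cells seeded overnight in 96-well plates at 300 cells/well (MIA PaCa-2) or 600 cells/well (BxPC-3), in RPMI 1640 with 10% FBS. Inhibitor added 1 h before compound, then continuous exposure for 7–9 days until control wells were 80–90% confluent. Stained with 0.05% crystal violet for 30 min, imaged after overnight drying and quantified.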"}, "MIA PaCa-2 [6]": {"system": "MIA PaCa-2", "experiment": "Inhibition of colony formation in human MIA PaCa-2 cells at 0.4 to 0.8 uM measured after 7 to 9 days in presence of necroptosis inhibitor necrostatin-1 by crystal violet staining based assay", "assay_type": "functional, cell-based", "conditions": "dose microM 0.4-0.8, time day 7-9", "summary_of_the_method": "as §3"}, "[7]": {"target": "T1, Phospholipid hydroperoxide glutathione peroxidase GPX4 (Homo sapiens) (UniProt P36969)", "T1 sequence (whole entry)": "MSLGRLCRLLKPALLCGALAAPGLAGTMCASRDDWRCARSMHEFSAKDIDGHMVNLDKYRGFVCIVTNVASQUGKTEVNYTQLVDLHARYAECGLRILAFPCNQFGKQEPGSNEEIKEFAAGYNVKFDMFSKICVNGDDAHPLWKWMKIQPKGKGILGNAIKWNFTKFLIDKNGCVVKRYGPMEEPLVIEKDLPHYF", "experiment": "Binding affinity to GPX4 in human MIA PaCa-2 cells assessed as protein destabilization by measuring melting temperature at 100 uM measured after 1 hr by thermal shift assay (reference value: 60.34 degreeC)", "assay_type": "cell-based"}, "MIA PaCa-2 [8]": {"system": "MIA PaCa-2", "experiment": "Cytotoxicity against human MIA PaCa-2 cells transfected with GPX4 siRNA measured after 72 hrs by MTT assay", "assay_type": "functional, cell-based"}, "MIA PaCa-2 [9]": {"system": "MIA PaCa-2", "experiment": "Inhibition of colony formation in human MIA PaCa-2 cells at 0.375 to 0.75 uM measured after 7 to 9 days in presence of GPX4 inhibitor RSL3 by crystal violet staining based assay", "assay_type": "functional, cell-based", "conditions": "dose microM 0.375-0.75, time day 7-9", "summary_of_the_method": "as §3"}, "MIA PaCa-2 [10]": {"system": "MIA PaCa-2", "experiment": "Down regulation of PNPT1 expression in human MIA PaCa-2 cells at 1.2 uM measured after 24 hrs by proteomics analysis", "assay_type": "functional, cell-based", "summary_of_the_method": "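MIA PaCa-2 cells were treated with 1.2 μM compound or DMSO for 24 h and lysed in RIPA buffer. 75 μg protein per sample was run in duplicate by TMT10plex-labelled proteomics. Abundance ratio was taken as treatment over control. Changes of at least 1.5-fold at FDR < 0.05 were scored.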"}, "MIA PaCa-2 [11]": {"system": "MIA PaCa-2", "experiment": "Down regulation of LRPPRC expression in human MIA PaCa-2 cells at 3 times IC50 measured after 4 hrs in presence of NQO1 inhibitor dicoumarol by proteomics analysis", "assay_type": "functional, cell-based"}, "PANC-1 [12]": {"system": "PANC-1", "experiment": "Down regulation of PNPT1 expression in human PANC-1 cells at 3 times IC50 measured after 1 to 24 hrs by proteomics analysis", "assay_type": "functional, cell-based", "conditions": "time hrs 1-24"}, "MIA PaCa-2 [13]": {"system": "MIA PaCa-2", "experiment": "Synergistic inhibition of colony formation in human MIA PaCa-2 cells at 0.25 uM measured after 24 hrs in presence of As2O3 by crystal violet staining based assay", "assay_type": "functional, cell-based", "summary_of_the_method": "as §1"}, "[14]": {"experiment": "Half life in mouse liver microsomes at 10 uM in presence of NADPH by LC-MS/MS analysis", "assay_type": "ADME, Microsome", "conditions": "liver microsomes", "summary_of_the_method": "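Compound (10 μM working solution in 0.1 M phosphate buffer with 3.3 mM MgCl₂) was incubated with mouse liver microsomes and NADPH. Verapamil served as reference. Samples were taken at 0, 5, 10, 15, 30, 45 and 60 min and centrifuged at 3500 g. Supernatant was run by LC-MS/MS. t1/2 came from the slope of ln(peak area ratio) against time.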"}, "[15]": {"experiment": "Plasma concentration in CD-1 mouse at 10 mg/kg, ip measured after 7 hrs by LC-MS/MS analysis", "assay_type": "ADME, organism-based", "summary_of_the_method": "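CD-1 mice dosed IP at 10 mg/kg or PO at 20 mg/kg, n=2 per route. Blood taken with heparinized pipettes at 0.5, 2, 4 and 7 h and spun at 15,000 rpm for 10 min. Plasma stored at −80 °C, then measured by LC-MS/MS.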"}, "[16]": {"experiment": "Toxicity in CD-1 mouse assessed as death at 10 mg/kg, iv", "assay_type": "organism-based", "conditions": "in vivo", "summary_of_the_method": "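CD-1 mice given a single IV injection at 10 mg/kg, three mice per group. Blood was drawn into heparinized pipettes at 0.5, 2, 4 and 7 h for plasma LC-MS/MS. Deaths were noted over the course of the study.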"}, "[17]": {"experiment": "Drug metabolism in mouse plasma assessed as 6-[4-[(2R)-2-hydroxy-4-methyl-piperazin-1-yl]anilino]quinazoline-5,8-dione formation at 500 uM measured after 0.5 hrs by LC-MS/MS analysis", "assay_type": "ADME, cell-free", "summary_of_the_method": "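Compound (500 μM DMSO stock, 1 μL per 500 μL) was incubated in pooled mouse plasma. Samples were taken at 0.5 h and metabolites identified by LC-MS/MS.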"}}, "note": "Active and inactive are the calls of the source. No cut-off for these calls is given here.", "data": [{"compound": "CN1CCN(c2ccc(NC3=CC(=O)c4ncncc4C3=O)cc2)CC1", "values": [{"measurement": "inhibition", "setting": "PANC-1 [1]", "value": "Active"}, {"measurement": "IC50", "setting": "MIA PaCa-2 [2]", "value": 640, "unit": "nM"}, {"measurement": "IC50", "setting": "BXPC-3", "value": 900, "unit": "nM"}, {"measurement": "Activity", "setting": "MIA PaCa-2 [3]", "value": "Active"}, {"measurement": "inhibition", "setting": "[4]", "value": "Active"}, {"measurement": "inhibition", "setting": "MIA PaCa-2 [5]", "value": "Active"}, {"measurement": "inhibition", "setting": "MIA PaCa-2 [6]", "value": "Active"}, {"measurement": "Tm", "setting": "[7]", "value": 57.6, "unit": "°C"}, {"measurement": "Activity", "setting": "MIA PaCa-2 [8]", "value": "inactive"}, {"measurement": "inhibition", "setting": "MIA PaCa-2 [9]", "value": "inactive"}, {"measurement": "Activity", "setting": "MIA PaCa-2 [10]", "value": "Active"}, {"measurement": "Activity", "setting": "MIA PaCa-2 [11]", "value": "inactive"}, {"measurement": "Activity", "setting": "PANC-1 [12]", "value": "inactive"}, {"measurement": "inhibition", "setting": "MIA PaCa-2 [13]", "value": "Active"}, {"measurement": "half-life at 10 µM", "setting": "[14]", "value": "> 1", "unit": "h"}, {"measurement": "concentration at 7 h", "setting": "[15]", "value": 4.5, "unit": "ng/mL"}, {"measurement": "Activity", "setting": "[16]", "value": "Toxic"}, {"measurement": "Drug metabolism", "setting": "[17]", "value": "Metabolite_Detected"}]}]}
